A short description of assay [1]: Cytotoxicity against human Hs578Bst cells assessed as reduction in cell viability measured after 24 hrs by CellTiter-Glo luminescent assay. Format: cell-based. An outline of the steps:
(§1)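 High-throughput viability screen of test agents across a panel of 22 cancerous and noncancerous human cell lines. Viability was read by CellTiter-Glo luminescence.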

Assay [2] in a line: Inhibition of IKKalpha/IKKbeta in human HEK293T cells transfected with firefly luciferase gene assessed as inhibition of TNF-alpha-stimulated NF-kappaB signalling preincubated for 1 hr followed by TNF alpha stimulation measured after 3 hrs by luciferase reporter gene assay. In kind it is cell-based. The conditions noted are these: HEK-293T. An outline of the steps: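 Commercial NF-κB-driven luciferase reporter assay in HEK 293T cells stimulated with TNFα. EC50 was derived from the luminescence readout.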
A general note: In a reporter assay the amount or activity of a reporter protein is the signal.

Assay [3] has as its system PSN1. Description: Cytotoxicity against human PSN1 cells assessed as reduction in cell viability measured after 24 hrs by CellTiter-Glo luminescent assay. In kind it is functional, cell-based. The conditions noted are these: PSN1, 24 h. Put shortly: as §1
For orientation: In ATP-based viability assays light output follows the ATP content of the culture.

In assay [4] the test system is HCC1599. Description: Cytotoxicity against human HCC1599 cells assessed as reduction in cell viability measured after 24 hrs by CellTiter-Glo luminescent assay. Format: functional, cell-based. The conditions noted are these: HCC1599, 24 h. Put shortly: as §1
Assay [5] relates to Hs-578T. In words: Cytotoxicity against human Hs-578T cells assessed as reduction in cell viability measured after 24 hrs by CellTiter-Glo luminescent assay. In kind it is functional, cell-based. An outline of the steps: as §1
Assay [6] can be described thus: Cytotoxicity against human Hs895T cells assessed as reduction in cell viability measured after 24 hrs by CellTiter-Glo luminescent assay. In kind it is functional, cell-based. Put shortly:
as §1

Assay [7] in a line: Cytotoxicity against human Hs895SK cells assessed as reduction in cell viability measured after 24 hrs by CellTiter-Glo luminescent assay. In kind it is cell-based. The conditions noted are these: Hs 895.Sk. Put shortly:
as §1

Assay [8] can be described thus: Cytotoxicity against human Hs888Lu cells assessed as reduction in cell viability measured after 24 hrs by CellTiter-Glo luminescent assay. Format: cell-based. An outline of the steps: as §1
The test system of assay [9] is RCK8. Description: Cytotoxicity against human RC-K8 cells assessed as reduction in cell viability measured after 24 hrs by CellTiter-Glo luminescent assay. The conditions noted are these: RCK8, 24 h. Format: functional, cell-based. An outline of the steps:
as §1

Assay [10] has as its system CA46. Description: Cytotoxicity against human CA46 cells assessed as reduction in cell viability measured after 24 hrs by CellTiter-Glo luminescent assay. In kind it is functional, cell-based. The conditions noted are these: CA46, 24 h. Put shortly: as §1
The subject of assay [11] is SUD4. Description: Cytotoxicity against human SU-DHL-4 cells assessed as reduction in cell viability measured after 24 hrs by CellTiter-Glo luminescent assay. In kind it is functional, cell-based. To be noted: SU-DHL-4, 24 h. Put shortly:
as §1

Assay [12] concerns HEK-293T. In words: Cytotoxicity against human HEK293T cells assessed as reduction in cell viability measured after 24 hrs by CellTiter-Glo luminescent assay. In kind it is cell-based. An outline of the steps:
as §1

The subject of assay [13] is NCI-H446. Description: Cytotoxicity against human NCI-H446 cells assessed as reduction in cell viability measured after 24 hrs by CellTiter-Glo luminescent assay. In kind it is functional, cell-based. To be noted: NCI-H446, 24 h. An outline of the steps:
as §1

Broadly, the IC50 is the midpoint of a concentration-inhibition curve. For orientation: EC50 means the concentration at which the effect is half-maximal. In the case of `C=C1C[C@]23C[C@@]1(O)CC[C@H]2c1cc(Br)c(O)c(C)c1[C@@H]3C(=O)OC`, the IC50 in [1], in [3], in assay [4], in [5], in assay [6] and in assay [7] was > 10 µM each time. The IC50 in [8], in [9], in [10], in assay [11], in assay [12] and in assay [13] was > 10 µM each time. For the same molecule, the EC50 in assay [2] is > 100 µM.
For `C=C1C[C@]23C[C@@]1(O)CC[C@H]2c1ccc(O)c(C)c1[C@@H]3C(=O)OC`, the half-maximal inhibitory concentration (IC50) in [1], in assay [3], in [4], in [5], in [6] and in assay [7] was > 10 µM throughout. Moreover, the IC50 in [8], in [9], in assay [10], in assay [11], in assay [12] and in assay [13] was > 10 µM in each case. For the same molecule, the EC50 in [2] was > 100 µM.
On to `C=C1[C@@H](O)[C@]23C[C@@]1(O)CC[C@H]2[C@@]12C=C[C@H](O)[C@@](C)(C(=O)O1)[C@H]2[C@@H]3C(=O)OC`, for which the IC50 in assay [1], in assay [3], in [4], in [5], in assay [6] and in [7] was > 10 µM in each case. The half-inhibitory concentration (IC50) in [8], in assay [9], in assay [10], in [11], in assay [12] and in assay [13] was > 10 µM in each case. In assay [2], the concentration giving a half-maximal response (EC50) is > 100 µM.
Turning to `Cc1cccc2c1[C@H](C(=O)O)[C@@]13CC(=O)[C@@](C)(CC[C@H]21)C3`, the concentration for half-maximal inhibition (IC50) in assay [1], in assay [3], in assay [4], in [5], in [6] and in assay [7] was > 10 µM each time. Besides, the 50% inhibitory concentration (IC50) in assay [8], in assay [9], in assay [10], in assay [11], in assay [12] and in [13] was > 10 µM throughout. In addition, in assay [2], the concentration giving a half-maximal response (EC50) is > 100 µM.
Consider `C=C1C[C@]23C[C@@]1(O)CC[C@H]2c1ccc(O/C=C/C(=O)OC)c(C)c1[C@@H]3C(=O)OC`, for which the half-inhibitory concentration (IC50) in assay [1], in assay [3], in assay [4], in assay [5], in [6] and in assay [7] was > 10 µM each time. Besides, the IC50 in assay [8], in assay [9], in assay [10], in assay [11], in assay [12] and in assay [13] was > 10 µM throughout. The concentration for a half-maximal effect (EC50) in assay [2] was > 100 µM.
As for `COC(=O)[C@H]1c2c(C)cccc2[C@H]2CC[C@@]3(C)C[C@]21CC3=O`, the concentration for half-maximal inhibition (IC50) in [1], in assay [3], in assay [4], in assay [5], in assay [6] and in [7] was > 10 µM throughout. In addition, the IC50 in [8], in assay [9], in assay [10], in [11], in [12] and in assay [13] was > 10 µM in each case. For the same molecule, in [2], the EC50 was > 100 µM.
As to `C=C1C[C@]23C[C@@]1(O)CC[C@H]2c1cc(Br)c(O/C=C/C(=O)OC)c(C)c1[C@@H]3C(=O)OC`, the IC50 in assay [1], in [3], in [4], in assay [5], in assay [6] and in assay [7] was > 10 µM each time. Also, the IC50 in assay [8], in assay [9], in assay [10], in assay [11], in assay [12] and in assay [13] was > 10 µM in each case. Further, the half-maximal effective concentration (EC50) in assay [2] was > 100 µM.
As for `C=C1[C@@H]2OC(=O)[C@H]3[C@@H]4[C@@]5(C)C(=O)C=C[C@@]4(OC5=O)[C@@H]4CC[C@]1(O)C[C@]234`, the IC50 in [1], in assay [3], in assay [5], in assay [6], in [7] and in [8] was > 10 µM each time. Further, the IC50 in [12] is > 10 µM. Moreover, the concentration for a half-maximal effect (EC50) in assay [2] was 57 µM; in [4], 5.5 µM; in assay [9] it was 4.3 µM; in assay [10] it was 3.7 µM; in assay [11], 3 µM; in [13], 5.9 µM.
In the case of `C=C1[C@@H]2OC(=O)[C@H]3c4c(C)cccc4[C@@H]4CC[C@]1(O)C[C@@]243`, the half-maximal inhibitory concentration (IC50) in assay [1], in [3], in assay [4], in assay [5], in assay [6] and in assay [7] was > 10 µM in each case. The IC50 in [8], in assay [9], in assay [10], in assay [11], in [12] and in [13] was > 10 µM throughout. In assay [2], the 50% effective concentration (EC50) was > 100 µM.
As to `C=C1C[C@]23C[C@@]1(O)CC[C@H]2c1cc2c(C(=O)O)coc2c(C)c1[C@@H]3C(=O)O`, the 50% inhibitory concentration (IC50) in [1], in assay [3], in assay [4], in assay [5], in [6] and in assay [7] was > 10 µM in each case. Moreover, the IC50 in assay [8], in assay [9], in [10], in assay [11], in [12] and in assay [13] was > 10 µM throughout. The EC50 in [2] is > 100 µM.
`C=C1[C@@H](O)[C@]23C[C@@]1(O)CC[C@H]2c1ccc(O)c(C)c1[C@@H]3C(=O)OC`: the IC50 in assay [1], in [3], in [4], in [5], in assay [6] and in assay [7] was > 10 µM each time. In addition, the IC50 in assay [8], in assay [9], in assay [10], in [11], in assay [12] and in [13] was > 10 µM each time. Moreover, the 50% effective concentration (EC50) in assay [2] is > 100 µM.
In the case of `COC(=O)[C@H]1c2c(C)cccc2[C@@H]2CC[C@@]3(C)C[C@]21CC3=O`, the IC50 in assay [1], in assay [3], in [4], in assay [5], in assay [6] and in assay [7] was > 10 µM throughout. The half-inhibitory concentration (IC50) in [8], in assay [9], in assay [10], in assay [11], in assay [12] and in [13] was > 10 µM in each case. Further, in assay [2], the concentration giving a half-maximal response (EC50) is > 100 µM.
In the case of `C=C1C[C@]23C[C@@]1(O)CC[C@H]2c1cc2c(C(=O)OC)coc2c(C)c1[C@@H]3C(=O)OC`, the IC50 in [1], in [3], in assay [4], in assay [5], in [6] and in assay [7] was > 10 µM in each case. For the same molecule, the half-maximal inhibitory concentration (IC50) in assay [8], in [9], in assay [10], in assay [11], in [12] and in [13] was > 10 µM throughout. The concentration giving a half-maximal response (EC50) in assay [2] is > 100 µM.
Consider `COC(=O)[C@H]1c2c(ccc(O)c2C)[C@@H]2CC[C@@]3(C)C[C@]21CC3=O`, for which the IC50 in [1], in assay [3], in assay [4], in assay [5], in [6] and in [7] was > 10 µM in each case. The IC50 in [8], in assay [9], in [10], in assay [11], in [12] and in [13] was > 10 µM each time. The half-maximal effective concentration (EC50) in [2] was > 100 µM.
